# From ChEMBL document CHEMBL3421593, “Design, synthesis, and biological evaluation of ring-constrained novobiocin analogues as hsp90 C-terminal inhibitors” (ACS Med Chem Lett, 2015)
# Activity calls are given as the source filed them. The rule behind the calls is not given here.
# How the values were obtained:
# MCF7 [1] = assay: Antiproliferative activity against human MCF7 cells; format: functional, cell-based
# In short: (§1)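 Breast cancer lines used were SKBr3 (estrogen receptor negative, Her2 overexpressing) and MCF-7 (estrogen receptor positive). Values are mean ± standard deviation from at least two separate experiments, each performed in triplicate.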
# [2] = Antiproliferative activity against human SKBR3 cells; format: functional, cell-based; conditions: SK-BR-3; in short: as §1
# [3] = biological target: T1, Heat shock protein HSP90 (Homo sapiens) (UniProt P07900+P08238); assay: Inhibition of HSP90 in human MCF7 cells assessed as induction of Her2 protein degradation at 0.5 times antiproliferative IC50 level incubated for 24 hrs by Western blotting method; format: cell-based
# [4] = biological target: T1, Heat shock protein HSP90 (Homo sapiens); assay: Inhibition of HSP90 in human MCF7 cells assessed as induction of Raf1 protein degradation at 0.5 times antiproliferative IC50 level incubated for 24 hrs by Western blotting method; format: cell-based
# [5] = biological target: T1, Heat shock protein HSP90 (Homo sapiens); assay: Inhibition of HSP90 in human MCF7 cells assessed as induction of Akt protein degradation at 0.5 times antiproliferative IC50 level incubated for 24 hrs by Western blotting method; format: cell-based
# [6] = biological target: T1, Heat shock protein HSP90 (Homo sapiens); assay: Inhibition of HSP90 in human MCF7 cells assessed as induction of Akt protein degradation at 5 times antiproliferative IC50 level incubated for 24 hrs by Western blotting method; format: cell-based
# [7] = biological target: T1, Heat shock protein HSP90 (Homo sapiens); assay: Inhibition of HSP90 in human MCF7 cells assessed as induction of Raf1 protein degradation at 5 times antiproliferative IC50 level incubated for 24 hrs by Western blotting method; format: cell-based
# [8] = biological target: T1, Heat shock protein HSP90 (Homo sapiens); assay: Inhibition of HSP90 in human MCF7 cells assessed as induction of Her2 protein degradation at 5 times antiproliferative IC50 level incubated for 24 hrs by Western blotting method; format: cell-based
# MCF7 [9] = assay: Effect on HSP90 protein expression in human MCF7 cells at 0.2 to 10 uM incubated for 24 hrs by Western blotting method; format: cell-based; conditions: mcf7, 24 h
# [10] = biological target: T1, Heat shock protein HSP90 (Homo sapiens); assay: Inhibition of HSP90 in human MCF7 cells assessed as induction of Akt protein degradation at 0.2 to 10 uM incubated for 24 hrs by Western blotting method; format: cell-based
# [11] = biological target: T1, Heat shock protein HSP90 (Homo sapiens); assay: Inhibition of HSP90 in human MCF7 cells assessed as induction of Her2 protein degradation at 0.2 to 10 uM incubated for 24 hrs by Western blotting method; format: cell-based
# [12] = biological target: T1, Heat shock protein HSP90 (Homo sapiens); assay: Inhibition of HSP90 in human MCF7 cells assessed as induction of Raf1 protein degradation at 0.2 to 10 uM incubated for 24 hrs by Western blotting method; format: cell-based
# MCF7 [13] = assay: Effect on actin protein expression in human MCF7 cells at 0.2 to 10 uM incubated for 24 hrs by Western blotting method; format: cell-based; conditions: mcf7, 24 h
IC50 (MCF7 [1]) [µM],SMILES,IC50 [2] [µM],other results
22.9,COc1cccc(-c2cc(C(=O)Nc3cc4ccc5c(c4oc3=O)NC(=O)C(CN3CCCC3)O5)ccc2OC)c1 (stereo unspecified),15,–
1.22,COc1cccc(-c2cc(C(=O)Nc3cc4ccc5c(c4oc3=O)NC(=O)C(CCNC3CC4CCC3C4)O5)ccc2OC)c1 (stereo unspecified),0.68,–
11.4,COc1cccc(-c2cc(C(=O)Nc3cc4ccc5c(c4oc3=O)NC(=O)C(CCN(C)C)O5)ccc2OC)c1 (stereo unspecified),8.06,–
> 50,COc1cccc(-c2cc(C(=O)Nc3cc4ccc5c(c4oc3=O)NC(=O)C(Cc3ccc(Cl)cc3)O5)ccc2OC)c1 (stereo unspecified),> 50,–
7.44,COc1cccc(-c2cc(C(=O)Nc3cc4ccc5c(c4oc3=O)NC(=O)C(CCN3CCOCC3)O5)ccc2OC)c1 (stereo unspecified),6.66,–
1.49,COc1cccc(-c2cc(C(=O)Nc3cc4ccc5c(c4oc3=O)NC(=O)C(CCCN3CCCC3)O5)ccc2OC)c1 (stereo unspecified),1.02,–
1.34,COc1cccc(-c2cc(C(=O)Nc3cc4ccc5c(c4oc3=O)NC(=O)C(CCCNC3CC4CCC3C4)O5)ccc2OC)c1 (stereo unspecified),1.26,–
1.04,COc1cccc(-c2cc(C(=O)Nc3cc4ccc5c(c4oc3=O)NC(=O)C(CCN3CCCCC3)O5)ccc2OC)c1 (stereo unspecified),1.03,–
0.35,COc1cccc(-c2cc(C(=O)Nc3cc4ccc5c(c4oc3=O)NC(=O)C(CCCNC3CCCCC3)O5)ccc2OC)c1 (stereo unspecified),0.2,inhibition [3]: Active; inhibition [4]: Active; inhibition [5]: Active; inhibition [6]: Active; inhibition [7]: Active; inhibition [8]: Active
33.4,COc1cccc(-c2cc(C(=O)Nc3cc4ccc5c(c4oc3=O)NC(=O)C(C(N)=O)O5)ccc2OC)c1 (stereo unspecified),> 50,–
5.2,COc1cccc(-c2cc(C(=O)Nc3cc4ccc5c(c4oc3=O)NC(=O)C(CCN3CCCC3)O5)ccc2OC)c1 (stereo unspecified),3.49,–
–,COc1cccc(-c2cc(C(=O)Nc3cc4cc(OC)c(OC(C)=O)c(C)c4oc3=O)ccc2OC)c1,6,–
> 50,COc1cccc(-c2cc(C(=O)Nc3cc4ccc5c(c4oc3=O)NC(=O)C(C(=O)N3CCCC3)O5)ccc2OC)c1 (stereo unspecified),> 50,–
1.16,COc1cccc(-c2cc(C(=O)Nc3cc4ccc5c(c4oc3=O)NC(=O)C(CCNC3CCCCC3)O5)ccc2OC)c1 (stereo unspecified),0.78,–
2.43,COc1cccc(-c2cc(C(=O)Nc3cc4ccc5c(c4oc3=O)NC(=O)C(CCCN3CCN(C)CC3)O5)ccc2OC)c1 (stereo unspecified),1.76,–
> 50,COc1cccc(-c2cc(C(=O)Nc3cc4ccc5c(c4oc3=O)NC(=O)C(Cc3ccc(C)cc3)O5)ccc2OC)c1 (stereo unspecified),> 50,–
0.85,COc1cccc(-c2cc(C(=O)Nc3cc4ccc5c(c4oc3=O)NC(=O)C(CCCN3CCCCC3)O5)ccc2OC)c1 (stereo unspecified),0.78,inhibition [3]: Active; inhibition [4]: Active; Activity (MCF7 [9]): Non-toxic; inhibition [5]: Active; inhibition [6]: Active; inhibition [10]: Dose-dependent effect; inhibition [7]: Active; inhibition [11]: Dose-dependent effect; inhibition [12]: Dose-dependent effect; inhibition [8]: Active; Activity (MCF7 [13]): Non-toxic
7.63,COc1cccc(-c2cc(C(=O)Nc3cc4ccc5c(c4oc3=O)NC(=O)C(CCN3CCNCC3)O5)ccc2OC)c1 (stereo unspecified),5.44,–
1.09,COc1cccc(-c2cc(C(=O)Nc3cc4ccc5c(c4oc3=O)NC(=O)C(CCNC34C[C@H]6C[C@@H](C3)C[C@@H](C4)C6)O5)ccc2OC)c1 (stereo partly specified),0.88,–
5.27,COc1cccc(-c2cc(C(=O)Nc3cc4ccc5c(c4oc3=O)NC(=O)C(CN3CCNCC3)O5)ccc2OC)c1 (stereo unspecified),5.78,–
> 50,COc1cccc(-c2cc(C(=O)Nc3cc4ccc5c(c4oc3=O)NC(=O)C(c3ccccc3)O5)ccc2OC)c1 (stereo unspecified),48.2,–
1.53,COc1cccc(-c2cc(C(=O)Nc3cc4ccc5c(c4oc3=O)NC(=O)C(CCCCN3CCCC3)O5)ccc2OC)c1 (stereo unspecified),2.5,–
–,COc1cccc(-c2cc(C(=O)Nc3cc4ccc(OCCN(C)C)c(OC)c4oc3=O)ccc2OC)c1,2,–
6.12,COc1ccc(CC2Oc3ccc4cc(NC(=O)c5ccc(OC)c(-c6cccc(OC)c6)c5)c(=O)oc4c3NC2=O)cc1 (stereo unspecified),8.37,–
9,COc1cccc(-c2cc(C(=O)Nc3cc4ccc(O[C@H]5OC(C)(C)[C@@H](OC)[C@H](O)[C@@H]5O)c(OC)c4oc3=O)ccc2OC)c1,13.9,–
22.1,COc1cccc(-c2cc(C(=O)Nc3cc4ccc5c(c4oc3=O)NC(=O)C(Cc3ccccc3)O5)ccc2OC)c1 (stereo unspecified),21.5,–
0.72,COc1cccc(-c2cc(C(=O)Nc3cc4ccc5c(c4oc3=O)NC(=O)C(CCCN[C@]34CC6CC(C[C@@H](C6)C3)C4)O5)ccc2OC)c1 (stereo partly specified),0.62,inhibition [3]: Active; inhibition [4]: Active; inhibition [5]: Active; inhibition [6]: Active; inhibition [7]: Active; inhibition [8]: Active
> 50,COc1cccc(-c2cc(C(=O)Nc3cc4ccc5c(c4oc3=O)NC(=O)C(CN3CCN(C(=O)OC(C)(C)C)CC3)O5)ccc2OC)c1 (stereo unspecified),> 50,–
5.68,COc1cccc(-c2cc(C(=O)Nc3cc4ccc5c(c4oc3=O)NC(=O)C(CCN3CCN(C)CC3)O5)ccc2OC)c1 (stereo unspecified),4.1,–
12.8,COc1cccc(-c2cc(C(=O)Nc3cc4ccc5c(c4oc3=O)NC(=O)C(CCCN3CCNCC3)O5)ccc2OC)c1 (stereo unspecified),9.08,–
